Activity calls are given as the source filed them. No cut-off for these calls is given here.
Tests used:
[1] = test system: HL-60; test: Induction of cell cycle arrest in human HL60 cells assessed as accumulation at G1 phase at 10 uM after 12 hrs by propidium iodide staining based flow cytometry (reference value: 57.2 +/- 0.9%); assay type: functional
[2] = test system: U-937; test: Induction of Bid processing in human U937 cells by Western blotting method
[3] = test system: HL-60; test: Induction of cell cycle arrest in human HL60 cells assessed as accumulation at G1 phase at 1 uM after 24 hrs by propidium iodide staining based flow cytometry (reference value: 53 +/- 1.1%); assay type: functional
[4] = test system: U-937; test: Induction of cell cycle arrest in human U937 cells assessed as accumulation at G1 phase at 3 uM after 12 hrs by propidium iodide staining based flow cytometry (reference value: 45.8 +/- 0.8%); assay type: functional
[5] = test system: HL-60; test: Induction of apoptosis in human HL60 cells in presence of p38MAPK inhibitor SB203580 after 24 hrs by propidium iodide staining based flow cytometry; assay type: functional, cell-based
[6] = target: Mitogen-activated protein kinase; ERK1/ERK2 (Homo sapiens) (UniProt P27361+P28482); test: Increase in ERK1/2 phosphorylation in human HL60 cells at 10 to 30 uM after 2 to 6 hrs by Western blotting method; assay type: cell-based; conditions: HL-60
How it was run: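 HL-60 cells were incubated for a time course. Extracts were immunoblotted with phospho-specific antibodies for ERK 1/2, JNK/SAPK and p38MAPK. Membranes were then stripped and reprobed for the total kinases as loading controls.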

[7] = test system: HL-60; test: Induction of apoptosis in human HL60 cells assessed as increase in caspase 3/7 activity DEVD-pNA substrate at 10 uM after 24 hrs; assay type: functional
How it was run: (§1)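 Cells were given 10 µM for 24 h. Lysates were assayed for cleavage of DEVD-pNA (caspase-3/7), IETD-pNA (caspase-8) and LEHD-pNA (caspase-9). Results are expressed as fold over control, from three independent experiments in triplicate.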

[8] = test system: HL-60; test: Induction of cell cycle arrest in human HL60 cells assessed as accumulation at G2/M phase at 3 uM after 48 hrs by propidium iodide staining based flow cytometry (reference value: 17.9 +/- 0.7%); assay type: functional
[9] = test system: HL-60; test: Induction of cell cycle arrest in human HL60 cells assessed as accumulation at G2/M phase at 10 uM after 24 hrs by propidium iodide staining based flow cytometry (reference value: 22.5 +/- 0.9%); assay type: functional
[10] = test system: MOLT-3; test: Effect on Bcl-2 expression in human MOLT3 cells by Western blotting method; assay type: functional, cell-based
How it was run: (§2)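 Cells were exposed to a range of compound concentrations and harvested at 24 h. Lysates were immunoblotted for caspase proforms and cleaved forms, and for Bcl-2 family proteins.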

[11] = Cytotoxicity against human HL60 cells after 72 hrs by MTT assay; assay type: functional, cell-based; conditions: HL-60, 72 h
How it was run: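 MTT colorimetric assay with 72 h continuous exposure. IC50 was fitted per experiment by non-linear regression. Values are means with SE from at least three independent experiments, each run in triplicate.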

[12] = test system: U-937; test: Induction of cell cycle arrest in human U937 cells assessed as accumulation at G1 phase at 10 uM after 24 hrs by propidium iodide staining based flow cytometry (reference value: 49.8 +/- 1.5%); assay type: functional
[13] = test system: U-937; test: Induction of cell cycle arrest in human U937 cells assessed as accumulation at S phase at 10 uM after 48 hrs by propidium iodide staining based flow cytometry (reference value: 18.9 +/- 0.2%); assay type: functional
[14] = test system: U-937; test: Induction of cell cycle arrest in human U937 cells assessed as accumulation at S phase at 10 uM after 12 hrs by propidium iodide staining based flow cytometry (reference value: 20.5 +/- 0.8%); assay type: functional
[15] = test system: HL-60; test: Induction of apoptosis in human HL60 cells assessed as increase in caspase 9 activity using LEHD-pNA substrate at 10 uM after 24 hrs; assay type: functional; how it was run: as §1
[16] = test system: HL-60; test: Induction of apoptosis in human HL60 cells assessed as pro-caspase-7 cleavage by Western blotting method; assay type: functional, cell-based; how it was run: as §2
[17] = test system: U-937; test: Cytotoxicity against human U937 cells at 30 uM in presence of 0.5 ug/mL TRAIL incubated simultaneously with drug for 48 hrs by MTT assay; assay type: functional, cell-based
How it was run: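 U937 cells, MTT viability read-out. One arm received TRAIL at 0.5 µg/mL together with compound at 30 µM for 48 h. The other arm had compound for 24 h, then TRAIL for 24 h. Three independent experiments, each in triplicate.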

[18] = test system: HL-60; test: Induction of apoptosis in human HL60 cells assessed as pro-caspase-9 processing at 3 and 10 uM after 6 to 24 hrs by immunoblotting method; assay type: functional, cell-based
How it was run: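 Kinetic and dose-response immunoblots. Cells were treated, harvested at the indicated times, and probed with antibodies that detect both procaspase-8/-9 and their cleaved fragments.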

[19] = test system: U-937; test: Induction of cell cycle arrest in human U937 cells assessed as accumulation at G2/M phase at 3 uM after 48 hrs by propidium iodide staining based flow cytometry (reference value: 19.1 +/- 1.1%); assay type: functional
[20] = test system: MOLT-3; test: Induction of apoptosis in human MOLT3 cells assessed as pro-caspase-8 cleavage by Western blotting method; assay type: functional, cell-based; how it was run: as §2
[21] = test system: HL-60; test: Induction of cell cycle arrest in human HL60 cells assessed as accumulation at S phase at 10 uM after 12 hrs by propidium iodide staining based flow cytometry (reference value: 14.7 +/- 0.3%); assay type: functional
[22] = test system: MOLT-3; test: Induction of apoptosis in human MOLT3 cells assessed as reduction in pro-caspase-4 level by Western blotting method; assay type: functional, cell-based; how it was run: as §2
[23] = test system: HL-60; test: Increase in TRAIL expression in human HL60 cells at 10 30 uM after 24 hrs by immunoblotting method; assay type: functional, cell-based
How it was run: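 HL-60 and U937 cells were treated with increasing concentrations for 24 h. Lysates were immunoblotted for TRAIL, DR4 and DR5.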

[24] = test system: HL-60; test: Induction of apoptosis in human HL60 cells assessed as pro-caspase-8 cleavage by Western blotting method; assay type: functional, cell-based; how it was run: as §2
[25] = test system: HL-60; test: Induction of cell cycle arrest in human HL60 cells assessed as accumulation at S phase at 10 uM after 24 hrs by propidium iodide staining based flow cytometry (reference value: 17.9 +/- 0.6%); assay type: functional
[26] = test system: HL-60; test: Induction of cell cycle arrest in human HL60 cells assessed as accumulation at subG1 phase at 10 uM after 12 hrs by propidium iodide staining based flow cytometry (reference value: 6.1 +/- 0.5%); assay type: functional
[27] = test system: U-937; test: Induction of cell cycle arrest in human U937 cells assessed as accumulation at G1 phase at 1 uM after 12 hrs by propidium iodide staining based flow cytometry (reference value: 45.8 +/- 0.8%); assay type: functional
[28] = test system: HL-60; test: Induction of cell cycle arrest in human HL60 cells assessed as accumulation at S phase at 1 uM after 24 hrs by propidium iodide staining based flow cytometry (reference value: 17.9 +/- 0.6%); assay type: functional
[29] = test system: U-937; test: Induction of cell cycle arrest in human U937 cells assessed as accumulation at G2/M phase at 1 uM after 48 hrs by propidium iodide staining based flow cytometry (reference value: 19.1 +/- 1.1%); assay type: functional
[30] = test system: MOLT-3; test: Effect on Bax expression in human MOLT3 cells by Western blotting method; assay type: functional, cell-based; how it was run: as §2
[31] = test system: U-937; test: Induction of cell cycle arrest in human U937 cells assessed as accumulation at S phase at 3 uM after 48 hrs by propidium iodide staining based flow cytometry (reference value: 18.9 +/- 0.2%); assay type: functional
[32] = test system: MOLT-3; test: Induction of apoptosis in human MOLT3 cells assessed as pro-caspase-7 cleavage by Western blotting method; assay type: functional, cell-based; how it was run: as §2

Chain of Mitogen-activated protein kinase; ERK1/ERK2 (Homo sapiens) (P27361 whole entry, looked up): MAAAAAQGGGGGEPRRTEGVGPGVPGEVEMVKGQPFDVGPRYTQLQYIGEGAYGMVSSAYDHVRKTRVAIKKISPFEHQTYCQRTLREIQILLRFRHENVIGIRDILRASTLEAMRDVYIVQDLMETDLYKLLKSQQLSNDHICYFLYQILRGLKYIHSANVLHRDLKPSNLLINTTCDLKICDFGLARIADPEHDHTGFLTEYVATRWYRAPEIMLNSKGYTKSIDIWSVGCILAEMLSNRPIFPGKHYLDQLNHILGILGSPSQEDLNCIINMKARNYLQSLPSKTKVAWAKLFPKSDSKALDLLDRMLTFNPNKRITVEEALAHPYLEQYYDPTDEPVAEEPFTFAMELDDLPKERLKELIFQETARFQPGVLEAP
Chain of Mitogen-activated protein kinase; ERK1/ERK2 (Homo sapiens) (P28482 whole entry, looked up): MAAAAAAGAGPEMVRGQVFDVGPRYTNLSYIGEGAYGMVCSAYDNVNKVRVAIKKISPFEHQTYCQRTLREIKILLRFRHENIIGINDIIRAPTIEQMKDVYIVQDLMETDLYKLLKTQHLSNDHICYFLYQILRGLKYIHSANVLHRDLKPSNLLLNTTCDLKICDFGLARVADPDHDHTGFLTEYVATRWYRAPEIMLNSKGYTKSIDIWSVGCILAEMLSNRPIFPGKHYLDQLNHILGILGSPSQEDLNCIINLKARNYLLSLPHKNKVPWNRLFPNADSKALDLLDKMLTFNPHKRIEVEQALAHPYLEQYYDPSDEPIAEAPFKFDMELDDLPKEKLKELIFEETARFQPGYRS

Activity [6]: Active
SMILES: O=c1c(O)c(-c2ccc(Br)cc2)oc2ccccc12
Activity [1]: 58.2% | Activity [2]: Active | Activity [3]: 49.5% | Activity [4]: 46.6% | Activity [5]: Active | fold change (FC) [7]: 4.5 | Activity [8]: 18% | Activity [9]: 12.6% | Activity [10]: inactive | IC50 [11]: 3.3 µM | Activity [12]: 40.2% | Activity [13]: 11.9% | Activity [14]: 24.9% | fold change (FC) [15]: 1.8 | Activity [16]: Active | Activity [17]: Active | Activity [18]: Active | Activity [19]: 19% | Activity [20]: Active | Activity [21]: 15.9% | Activity [22]: Active | Activity [23]: Active | Activity [24]: Active | Activity [25]: 24.1% | Activity [26]: 8.9% | Activity [27]: 45.8% | Activity [28]: 20.7% | Activity [29]: 19.9% | Activity [30]: inactive | Activity [31]: 21.2% | Activity [32]: Active
